ChEMBL document CHEMBL3232904, “Discovery of novel quinoline carboxylic acid series as DGAT1 inhibitors” (Bioorg Med Chem Lett, 2014)
pIC50: −log10 of the molar value. ≈ marks a conversion by molar mass, not a printed value.

Legend:
Mus musculus [1] = test: Reduction of postprandial plasma triglyceride level in C57BL/6J mouse at 10 mg/kg, po administered 15 mins prior to corn oil bolus challenge measured after 2 hrs relative to vehicle-treated control; type: functional; parameters: scale not given: the % may be the effect or the level left
In short: (§1)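 Vehicle is 20% hydroxypropyl-β-cyclodextrin; compound or vehicle is given 15 min before time 0. Mice receive a 0.25 mL corn oil bolus at time 0. Terminal blood is taken by heart puncture at 120 min. Plasma TG is measured by an enzymatic colorimetric kit with absorbance read at 600 nm. Values are the mean ± SEM from eight studies, as % reduction versus vehicle.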

[2] = target: T1, Diacylglycerol O-acyltransferase 2 (Homo sapiens, UniProt Q96PD7); test: Inhibition of human DGAT2
T1 sequence (Q96PD7 whole entry): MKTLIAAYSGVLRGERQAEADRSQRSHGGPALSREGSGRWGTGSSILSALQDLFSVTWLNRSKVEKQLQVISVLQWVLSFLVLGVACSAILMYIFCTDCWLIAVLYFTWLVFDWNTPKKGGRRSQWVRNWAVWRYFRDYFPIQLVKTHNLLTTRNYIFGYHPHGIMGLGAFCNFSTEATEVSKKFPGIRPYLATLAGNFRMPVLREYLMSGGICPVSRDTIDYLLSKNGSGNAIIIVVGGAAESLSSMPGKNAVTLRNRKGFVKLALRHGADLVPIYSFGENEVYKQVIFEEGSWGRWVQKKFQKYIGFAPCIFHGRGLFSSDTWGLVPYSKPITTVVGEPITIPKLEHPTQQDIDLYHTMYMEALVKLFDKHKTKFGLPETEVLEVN

[3] = target: T2, Sterol O-acyltransferase 2 (Homo sapiens, UniProt O75908); test: Inhibition of human ACAT2
T2 sequence (O75908 whole entry): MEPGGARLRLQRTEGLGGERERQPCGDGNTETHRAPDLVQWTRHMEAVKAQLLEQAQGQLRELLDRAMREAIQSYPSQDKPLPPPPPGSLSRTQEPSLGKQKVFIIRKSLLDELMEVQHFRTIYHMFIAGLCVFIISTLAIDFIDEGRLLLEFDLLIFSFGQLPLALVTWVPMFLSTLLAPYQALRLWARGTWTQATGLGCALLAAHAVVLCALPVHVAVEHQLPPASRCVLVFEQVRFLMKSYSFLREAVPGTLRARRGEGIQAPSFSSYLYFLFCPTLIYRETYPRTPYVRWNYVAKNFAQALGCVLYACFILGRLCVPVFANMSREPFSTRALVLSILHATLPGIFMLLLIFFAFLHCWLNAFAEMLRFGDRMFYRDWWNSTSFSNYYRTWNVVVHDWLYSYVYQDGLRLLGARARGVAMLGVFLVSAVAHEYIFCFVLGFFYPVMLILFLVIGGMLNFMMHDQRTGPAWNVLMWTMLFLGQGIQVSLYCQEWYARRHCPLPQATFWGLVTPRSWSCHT
In short: (§2)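 IC50 values are the average of at least two independent determinations.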

[4] = Drug degradation in human plasma at 25 degC after 12 hrs; type: ADME, cell-free; conditions: read-out: Drug degradation
[5] = target: T3, Diacylglycerol O-acyltransferase 1 (Homo sapiens, UniProt O75907); test: Inhibition of human DGAT1
T3 sequence (O75907 whole entry): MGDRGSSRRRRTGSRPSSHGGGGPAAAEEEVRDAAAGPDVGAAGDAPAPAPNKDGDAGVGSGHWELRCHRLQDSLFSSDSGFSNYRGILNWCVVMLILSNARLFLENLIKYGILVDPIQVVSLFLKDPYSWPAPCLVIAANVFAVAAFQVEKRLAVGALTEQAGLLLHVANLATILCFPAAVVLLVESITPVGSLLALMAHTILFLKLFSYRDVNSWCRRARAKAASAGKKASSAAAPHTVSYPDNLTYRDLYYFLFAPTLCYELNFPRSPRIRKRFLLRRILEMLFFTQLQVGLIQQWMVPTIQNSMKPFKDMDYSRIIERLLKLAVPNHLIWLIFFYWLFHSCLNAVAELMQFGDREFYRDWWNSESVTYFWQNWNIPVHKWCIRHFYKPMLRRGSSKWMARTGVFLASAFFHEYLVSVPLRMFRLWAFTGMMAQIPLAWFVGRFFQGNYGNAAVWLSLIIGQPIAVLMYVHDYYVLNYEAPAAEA

[6] = target: T4, Diacylglycerol O-acyltransferase 1 (Mus musculus, UniProt Q9Z2A7); test: Inhibition of mouse DGAT1; in short: as §2
T4 sequence (Q9Z2A7 whole entry): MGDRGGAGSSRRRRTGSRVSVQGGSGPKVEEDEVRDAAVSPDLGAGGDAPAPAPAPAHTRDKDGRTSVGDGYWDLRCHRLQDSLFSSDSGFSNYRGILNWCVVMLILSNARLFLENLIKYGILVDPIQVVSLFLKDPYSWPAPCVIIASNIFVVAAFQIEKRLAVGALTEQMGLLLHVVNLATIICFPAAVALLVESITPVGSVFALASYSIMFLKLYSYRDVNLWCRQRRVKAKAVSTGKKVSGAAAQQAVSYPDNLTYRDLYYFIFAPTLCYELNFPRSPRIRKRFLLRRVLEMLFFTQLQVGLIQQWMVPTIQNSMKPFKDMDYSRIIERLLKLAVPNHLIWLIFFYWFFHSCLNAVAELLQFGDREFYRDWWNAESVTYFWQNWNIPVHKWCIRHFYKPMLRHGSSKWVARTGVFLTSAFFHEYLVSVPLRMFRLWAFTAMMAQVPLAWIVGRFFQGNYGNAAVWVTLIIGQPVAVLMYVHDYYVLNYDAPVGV

[7] = AUC in rat at 10 mg/kg, po; type: ADME, organism-based; parameters: dose 10 mg/kg, route oral; conditions: plasma
[8] = Solubility of the compound; type: physicochemical
[9] = Clearance in rat hepatocytes assessed per million cells; type: ADME, cell-based, Hepatocyte; conditions: read-out: CLH
[10] = Half life in rat at 10 mg/kg, po; type: ADME, organism-based; parameters: dose 10 mg/kg, route oral; conditions: in vivo
[11] = Permeability across human Caco2 cells; type: ADME, cell-based; conditions: Caco-2, read-out: permeability
[12] = Oral bioavailability in rat at 10 mg/kg; type: ADME, organism-based; conditions: in vivo
[13] = Clearance in human hepatocytes assessed per million cells; type: ADME, cell-based, Hepatocyte; conditions: read-out: CLH
[14] = Plasma protein binding in rat; type: ADME, cell-free; conditions: read-out: PPB (converted)
[15] = Metabolic stability in human plasma assessed as compound recovery at 25 degC after 6 days; type: ADME, cell-free; conditions: read-out: Drug recovery
CYP1A1 = target: T5, CYP1A1 (Homo sapiens, UniProt P04798); test: Induction of CYP1A1 (unknown origin) at 30 uM; type: ADME; conditions: read-out: FC
T5 sequence (P04798 whole entry): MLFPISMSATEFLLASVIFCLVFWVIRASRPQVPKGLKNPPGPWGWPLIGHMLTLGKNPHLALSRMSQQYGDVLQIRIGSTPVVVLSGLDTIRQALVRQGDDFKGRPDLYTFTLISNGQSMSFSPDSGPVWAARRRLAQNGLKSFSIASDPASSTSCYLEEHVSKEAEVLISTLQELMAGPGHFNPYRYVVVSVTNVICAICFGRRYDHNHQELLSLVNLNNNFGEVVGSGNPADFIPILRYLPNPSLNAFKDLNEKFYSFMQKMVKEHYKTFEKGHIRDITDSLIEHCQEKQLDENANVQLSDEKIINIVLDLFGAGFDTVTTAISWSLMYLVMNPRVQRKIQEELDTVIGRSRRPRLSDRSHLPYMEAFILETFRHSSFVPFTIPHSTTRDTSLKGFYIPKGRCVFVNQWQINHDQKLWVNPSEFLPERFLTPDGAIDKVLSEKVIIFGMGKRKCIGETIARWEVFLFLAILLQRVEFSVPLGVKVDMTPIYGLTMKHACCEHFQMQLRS

[16] = Solubility of the compound at pH 7; type: physicochemical; conditions: buffer
[17] = target: T6, Sterol O-acyltransferase 1 (Homo sapiens, UniProt P35610); test: Inhibition of human ACAT1; in short: as §2
T6 sequence (P35610 whole entry): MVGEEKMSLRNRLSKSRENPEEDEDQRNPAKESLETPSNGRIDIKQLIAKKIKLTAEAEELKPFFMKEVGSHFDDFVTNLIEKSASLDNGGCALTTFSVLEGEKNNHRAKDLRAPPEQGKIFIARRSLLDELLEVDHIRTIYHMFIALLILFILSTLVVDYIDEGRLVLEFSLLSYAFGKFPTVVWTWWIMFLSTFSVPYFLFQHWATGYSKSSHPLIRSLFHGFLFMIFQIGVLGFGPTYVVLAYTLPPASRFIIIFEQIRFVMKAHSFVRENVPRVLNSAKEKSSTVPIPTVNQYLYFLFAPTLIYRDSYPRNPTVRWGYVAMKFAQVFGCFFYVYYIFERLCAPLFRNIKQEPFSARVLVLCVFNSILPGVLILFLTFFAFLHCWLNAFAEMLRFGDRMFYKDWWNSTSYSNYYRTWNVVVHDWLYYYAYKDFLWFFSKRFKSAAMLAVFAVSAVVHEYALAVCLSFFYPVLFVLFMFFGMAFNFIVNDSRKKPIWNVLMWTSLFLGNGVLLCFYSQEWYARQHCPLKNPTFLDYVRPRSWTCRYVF

Mus musculus [18] = test: Reduction of postprandial plasma triglyceride level in C57BL/6J mouse at 3 mg/kg, po administered 15 mins prior to corn oil bolus challenge measured after 2 hrs relative to vehicle-treated control; type: functional; parameters: scale not given: the % may be the effect or the level left; in short: as §1

Structure (SMILES) | Activity (Mus musculus [1]) [%] | pIC50 [5] | pIC50 [6] | AUC [7] [µM·h] | other results
O=C(O)C[C@H]1CC[C@H](c2ccc(-c3ccc4c(ccn4C(=O)Nc4ccccc4)c3)cc2)CC1 | -45 | 7.43 | – | – | pIC50 [2]: < 4.30; pIC50 [3]: 5.52; metabolised at 12 h [4]: 40%
O=C(O)C[C@H]1CC[C@H](c2ccc(-c3ccc4oc(Nc5ccccc5)nc4c3)cc2)CC1 | – | – | 5.42 | – | –
O=C(O)C[C@H]1CC[C@H](c2ccc(-c3ccc4nc(Nc5ccccc5)ncc4c3)cc2)CC1 | – | – | < 5.00 | – | –
O=C(O)C[C@H]1CC[C@H](c2ccc(-c3ccc4nc(C(=O)Nc5ccccc5)[nH]c4c3)cc2)CC1 | – | – | < 5.30 | – | –
O=C(O)C[C@H]1CC[C@H](c2ccc(-c3ccc4cc(C(=O)Nc5ccccc5)[nH]c4c3)cc2)CC1 | – | – | 5.96 | – | –
O=C(O)C[C@H]1CC[C@H](c2ccc(-c3ccc4c(C(=O)Nc5ccccc5)c[nH]c4c3)cc2)CC1 | 23 | – | 6.55 | 1.3 | –
O=C(O)C[C@H]1CC[C@H](c2ccc(-c3ccc4c(c3)CCCN4C(=O)Nc3ccccc3)cc2)CC1 | -15 | – | 7.08 | 79 | –
O=C(O)C[C@H]1CC[C@H](c2ccc(-c3ccc4c(c3)C(=O)CCN4C(=O)Nc3ccccc3)cc2)CC1 | – | < 5.00 | 5.78 | – | –
O=C(O)C[C@H]1CC[C@H](c2ccc(-c3ccc4c(c3)NCCN4C(=O)Nc3ccccc3)cc2)CC1 | – | – | 5.32 | – | –
CN1CCN(C(=O)Nc2ccccc2)c2ccc(-c3ccc([C@H]4CC[C@H](CC(=O)O)CC4)cc3)cc2C1 | – | < 5.00 | < 5.00 | – | –
O=C(O)C[C@H]1CC[C@H](c2ccc(-c3ccc4c(c3)CCN4C(=O)Nc3ccccc3)cc2)CC1 | -13 | – | 7.16 | 17 | solubility [8]: 50 µM (≈ 22.7 µg/mL); hepatocyte CLint [9]: 13 µL/min/1e6 cells; half-life [10]: 3 h; Papp [11]: 17 ×10⁻⁶ cm/s; bioavailability [12]: > 90%; hepatocyte CLint [13]: 3 µL/min/1e6 cells; fraction unbound [14]: 0.002; metabolised at 12 h [4]: 20%
O=C(O)C[C@H]1CC[C@H](c2ccc(-c3ccc4c(c3)OCCN4C(=O)Nc3ccccc3)cc2)CC1 | -52 | 7.19 | 7.40 | 58 | solubility [8]: 100 µM (≈ 47.1 µg/mL); hepatocyte CLint [9]: 9 µL/min/1e6 cells; half-life [10]: 4 h; remaining at 144 h [15]: 80%; Papp [11]: 44.8 ×10⁻⁶ cm/s; pIC50 [2]: < 5.00; hepatocyte CLint [13]: 11 µL/min/1e6 cells; fraction unbound [14]: 0.002; pIC50 [3]: 5.01; fold induction at 30 µM (CYP1A1): 10
O=C(O)C[C@H]1CC[C@H](c2ccc(-c3ccc4c(C(=O)Nc5ccccc5)cccc4c3)cc2)CC1 | 0 | – | 8.10 | – | solubility [16]: 10 µM (≈ 4.64 µg/mL)
O=C(O)C[C@H]1CC[C@H](c2ccc(-c3ccc4c(C(=O)Nc5ccccc5)ccnc4c3)cc2)CC1 | -85 | 7.39 | 7.64 | 5 | solubility [8]: 50 µM (≈ 23.2 µg/mL); Papp [11]: 54.2 ×10⁻⁶ cm/s; pIC50 [17]: 5.38
Cc1cc(C(=O)NCCCCCc2ccccc2)c2ccc(-c3ccc([C@H]4CC[C@H](CC(=O)O)CC4)cc3)cc2n1 | – | – | 8.85 | 10 | Activity (Mus musculus [18]): -58%
Cc1cc(C(=O)Nc2ccccc2)c2ccc(-c3ccc(OCC(C)(C)C(=O)O)nc3)cc2n1 | – | – | 7.16 | 34 | Activity (Mus musculus [18]): -91%; pIC50 [3]: 5.81
Cc1cc(C(=O)Nc2ccccc2)c2ccc(-c3ccc(OCC(C)(C)C(=O)O)[n+]([O-])c3)cc2n1 | – | 6.91 | 7.64 | – | Activity (Mus musculus [18]): -40%; pIC50 [3]: 4.88
